# Legend:
# [1] = tested on: K562; experiment: Antiproliferative activity against human K562 cells at 10 uM after 48 hrs by trypan blue assay; type: functional; conditions: K562, 48 h, read-out: GI
# [2] = tested on: K562; experiment: Growth inhibition of human K562 cells after 48 hrs by trypan blue assay; type: functional, cell-based; conditions: K562, 48 h
# [3] = tested on: CCRF-CEM; experiment: Growth inhibition of human CCRF-CEM cells after 48 hrs by SRB assay; type: functional
# Summary of the method: (§1)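 NCI DTP panel cells grown in RPMI 1640 with 5% FBS and 2 mM L-glutamine, preincubated 24 h, then given five concentrations (10-fold or ½-log dilutions from DMSO stock) for 48 h at 37 °C. Cells fixed with TCA, stained with SRB, absorbance read at 515 nm, with time-zero plates as reference.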
# [4] = tested on: HL-60; experiment: Growth inhibition of human HL60 cells after 48 hrs by SRB assay; type: functional; conditions: HL-60, 48 h; summary of the method: as §1
# [5] = tested on: K562; experiment: Growth inhibition of human K562 cells after 48 hrs by SRB assay; type: functional; conditions: K562, 48 h; summary of the method: as §1
# [6] = tested on: MOLT-4; experiment: Growth inhibition of human MOLT4 cells after 48 hrs by SRB assay; type: functional; conditions: MOLT-4, 48 h; summary of the method: as §1
# [7] = tested on: RPMI-8226; experiment: Growth inhibition of human RPMI8226 cells after 48 hrs by SRB assay; type: functional; conditions: RPMI-8226, 48 h; summary of the method: as §1
# [8] = tested on: A549; experiment: Growth inhibition of human A549 cells after 48 hrs by SRB assay; type: functional; conditions: A549, 48 h; summary of the method: as §1
# [9] = tested on: EKVX; experiment: Growth inhibition of human EKVX cells after 48 hrs by SRB assay; type: functional; summary of the method: as §1
# [10] = tested on: HOP-62; experiment: Growth inhibition of human HOP62 cells after 48 hrs by SRB assay; type: functional; conditions: HOP-62, 48 h; summary of the method: as §1
# [11] = tested on: HOP-92; experiment: Growth inhibition of human HOP92 cells after 48 hrs by SRB assay; type: functional; conditions: HOP-92, 48 h; summary of the method: as §1
# [12] = tested on: NCI-H226; experiment: Growth inhibition of human NCI-H226 cells after 48 hrs by SRB assay; type: functional; conditions: NCI-H226, 48 h; summary of the method: as §1
# [13] = tested on: NCI-H23; experiment: Growth inhibition of human NCI-H23 cells after 48 hrs by SRB assay; type: functional; conditions: NCI-H23, 48 h; summary of the method: as §1
# [14] = tested on: NCI-H460; experiment: Growth inhibition of human NCI-H460 cells after 48 hrs by SRB assay; type: functional; conditions: NCI-H460, 48 h; summary of the method: as §1
# [15] = tested on: COLO 205; experiment: Growth inhibition of human COLO205 cells after 48 hrs by SRB assay; type: functional; conditions: COLO 205, 48 h; summary of the method: as §1
# [16] = tested on: HCT-116; experiment: Growth inhibition of human HCT116 cells after 48 hrs by SRB assay; type: functional; conditions: HCT-116, 48 h; summary of the method: as §1
# [17] = tested on: HCT-15; experiment: Growth inhibition of human HCT15 cells after 48 hrs by SRB assay; type: functional; conditions: HCT-15, 48 h; summary of the method: as §1
# [18] = tested on: HT-29; experiment: Growth inhibition of human HT-29 cells after 48 hrs by SRB assay; type: functional; conditions: HT-29, 48 h; summary of the method: as §1
# [19] = tested on: KM12; experiment: Growth inhibition of human KM12 cells after 48 hrs by SRB assay; type: functional; conditions: KM12, 48 h; summary of the method: as §1
# [20] = tested on: SW-620; experiment: Growth inhibition of human SW620 cells after 48 hrs by SRB assay; type: functional; conditions: SW-620, 48 h
# Summary of the method: (§2)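 Run by the NCI Developmental Therapeutics Program: cells in RPMI 1640 with 5% FBS and 2 mM L-glutamine, plated at 5000–40,000 cells/well and grown 24 h before dosing. Drug (DMSO stock) given at five concentrations for 48 h at 37 °C, 5% CO2. Adherent cells fixed with cold TCA, stained with 0.4% SRB and read at 515 nm. GI50, TGI and LC50 taken from the time-zero, control and treated absorbances.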
# [21] = tested on: SF-268; experiment: Growth inhibition of human SF268 cells after 48 hrs by SRB assay; type: functional; conditions: SF-268, 48 h; summary of the method: as §1
# [22] = tested on: SF-295; experiment: Growth inhibition of human SF295 cells after 48 hrs by SRB assay; type: functional; conditions: SF-295, 48 h; summary of the method: as §1
# [23] = tested on: SF-539; experiment: Growth inhibition of human SF539 cells after 48 hrs by SRB assay; type: functional; conditions: SF-539, 48 h; summary of the method: as §1
# [24] = tested on: SNB-19; experiment: Growth inhibition of human SNB19 cells after 48 hrs by SRB assay; type: functional; conditions: SNB-19, 48 h; summary of the method: as §2
# [25] = tested on: SNB-75; experiment: Growth inhibition of human SNB75 cells after 48 hrs by SRB assay; type: functional; conditions: SNB-75, 48 h; summary of the method: as §2
# [26] = tested on: U-251; experiment: Growth inhibition of human U251 cells after 48 hrs by SRB assay; type: functional; conditions: U-251, 48 h; summary of the method: as §2
# [27] = tested on: LOX IMVI; experiment: Growth inhibition of human LOXIMVI cells after 48 hrs by SRB assay; type: functional; summary of the method: as §1
# [28] = tested on: Malme-3M; experiment: Growth inhibition of human MALME-3M cells after 48 hrs by SRB assay; type: functional; summary of the method: as §1
# [29] = tested on: M14; experiment: Growth inhibition of human M14 cells after 48 hrs by SRB assay; type: functional; conditions: M14, 48 h; summary of the method: as §1
# [30] = tested on: MDA-MB-435; experiment: Growth inhibition of human MDA-MB-435 cells after 48 hrs by SRB assay; type: functional; conditions: MDA-MB-435, 48 h; summary of the method: as §1
# [31] = tested on: SK-MEL-28; experiment: Growth inhibition of human SK-MEL-28 cells after 48 hrs by SRB assay; type: functional; conditions: SK-MEL-28, 48 h; summary of the method: as §2
# [32] = tested on: SK-MEL-5; experiment: Growth inhibition of human SK-MEL-5 cells after 48 hrs by SRB assay; type: functional; conditions: SK-MEL-5, 48 h; summary of the method: as §2
# [33] = tested on: UACC-62; experiment: Growth inhibition of human UACC62 cells after 48 hrs by SRB assay; type: functional; conditions: UACC-62, 48 h; summary of the method: as §2
# [34] = tested on: OVCAR-3; experiment: Growth inhibition of human OVCAR3 cells after 48 hrs by SRB assay; type: functional; conditions: OVCAR-3, 48 h; summary of the method: as §1
# [35] = tested on: OVCAR-5; experiment: Growth inhibition of human OVCAR5 cells after 48 hrs by SRB assay; type: functional; conditions: OVCAR-5, 48 h; summary of the method: as §1
# [36] = tested on: NCI/ADR-RES; experiment: Growth inhibition of human NCI/ADR-RES cells after 48 hrs by SRB assay; type: functional; summary of the method: as §1
# [37] = tested on: SK-OV-3; experiment: Growth inhibition of human SKOV3 cells after 48 hrs by SRB assay; type: functional; conditions: SK-OV-3, 48 h; summary of the method: as §2
# [38] = tested on: 786-0; experiment: Growth inhibition of human 786-0 cells after 48 hrs by SRB assay; type: functional; conditions: 786-0, 48 h; summary of the method: as §1
# [39] = tested on: A498; experiment: Growth inhibition of human A498 cells after 48 hrs by SRB assay; type: functional; conditions: A498, 48 h; summary of the method: as §1
# [40] = tested on: ACHN; experiment: Growth inhibition of human ACHN cells after 48 hrs by SRB assay; type: functional; summary of the method: as §1
# [41] = tested on: CAKI-1; experiment: Growth inhibition of human Caki1 cells after 48 hrs by SRB assay; type: functional; conditions: CAKI-1, 48 h; summary of the method: as §1
# [42] = tested on: RXF 393; experiment: Growth inhibition of human RXF393 cells after 48 hrs by SRB assay; type: functional; conditions: RXF 393, 48 h; summary of the method: as §1
# [43] = tested on: SN12C; experiment: Growth inhibition of human SN12C cells after 48 hrs by SRB assay; type: functional; summary of the method: as §2
# [44] = tested on: TK-10; experiment: Growth inhibition of human TK10 cells after 48 hrs by SRB assay; type: functional; conditions: TK-10, 48 h; summary of the method: as §2
# [45] = tested on: UO-31; experiment: Growth inhibition of human UO31 cells after 48 hrs by SRB assay; type: functional; conditions: UO-31, 48 h; summary of the method: as §2
# [46] = tested on: PC-3; experiment: Growth inhibition of human PC3 cells after 48 hrs by SRB assay; type: functional; conditions: PC-3, 48 h; summary of the method: as §1
# [47] = tested on: DU-145; experiment: Growth inhibition of human DU145 cells after 48 hrs by SRB assay; type: functional; conditions: DU-145, 48 h; summary of the method: as §1
# [48] = tested on: MCF7; experiment: Growth inhibition of human MCF7 cells after 48 hrs by SRB assay; type: functional; conditions: MCF7, 48 h; summary of the method: as §1
# [49] = tested on: MDA-MB-231; experiment: Growth inhibition of human MDA-MB-231 cells after 48 hrs by SRB assay; type: functional; conditions: MDA-MB-231, 48 h; summary of the method: as §1
# [50] = Growth inhibition of human Hs 578T cells after 48 hrs by SRB assay; type: functional; summary of the method: as §1
# [51] = tested on: BT-549; experiment: Growth inhibition of human BT549 cells after 48 hrs by SRB assay; type: functional; conditions: BT-549, 48 h; summary of the method: as §1
# [52] = tested on: T47D; experiment: Growth inhibition of human T47D cells after 48 hrs by SRB assay; type: functional; summary of the method: as §2
# [53] = tested on: MDA-MB-468; experiment: Growth inhibition of human MDA-MB-468 cells after 48 hrs by SRB assay; type: functional; conditions: MDA-MB-468, 48 h; summary of the method: as §1
smiles,measurement,setting,value
NC(=O)c1cc(Br)ccc1NC(=O)/C=C/c1ccccc1,inhibition of growth at 10 µM,[1],62.4%
same,IC50,[2],5000 nM
same,GI50,[3],429 nM
same,GI50,[4],346 nM
same,GI50,[5],415 nM
same,GI50,[6],1860 nM
same,GI50,[7],1030 nM
same,GI50,[8],1020 nM
same,GI50,[9],2410 nM
same,GI50,[10],1510 nM
same,GI50,[11],1960 nM
same,GI50,[12],2610 nM
same,GI50,[13],1090 nM
same,GI50,[14],662 nM
same,GI50,[15],917 nM
same,GI50,[16],663 nM
same,GI50,[17],1040 nM
same,GI50,[18],527 nM
same,GI50,[19],739 nM
same,GI50,[20],705 nM
same,GI50,[21],1830 nM
same,GI50,[22],625 nM
same,GI50,[23],819 nM
same,GI50,[24],2000 nM
same,GI50,[25],2070 nM
same,GI50,[26],887 nM
same,GI50,[27],3270 nM
same,GI50,[28],1210 nM
same,GI50,[29],482 nM
same,GI50,[30],231 nM
same,GI50,[31],839 nM
same,GI50,[32],435 nM
same,GI50,[33],782 nM
same,GI50,[34],349 nM
same,GI50,[35],2920 nM
same,GI50,[36],400 nM
same,GI50,[37],1410 nM
same,GI50,[38],1760 nM
same,GI50,[39],1700 nM
same,GI50,[40],3360 nM
same,GI50,[41],1340 nM
same,GI50,[42],444 nM
same,GI50,[43],2960 nM
same,GI50,[44],2670 nM
same,GI50,[45],1850 nM
same,GI50,[46],684 nM
same,GI50,[47],935 nM
same,GI50,[48],569 nM
same,GI50,[49],2190 nM
same,GI50,[50],624 nM
same,GI50,[51],1410 nM
same,GI50,[52],1570 nM
same,GI50,[53],279 nM

# Source: ChEMBL document CHEMBL1795311, “Synthesis, antiproliferative activity, and mechanism of action of a series of 2-{[(2E)-3-phenylprop-2-enoyl]amino}benzamides” (Eur J Med Chem, 2011)
